In ChEMBL document CHEMBL4673246, “Directing Drugs to Bugs: Antibiotic-Carbohydrate Conjugates Targeting Biofilm-Associated Lectins of Pseudomonas aeruginosa” (J Med Chem, 2020):
pIC50: −log10 of the molar value. ≈ marks a conversion by molar mass, not a printed value.

How the values were obtained:
[1] = test system: Pseudomonas aeruginosa; assay: Antibacterial activity against Pseudomonas aeruginosa PA14 assessed as growth inhibition after 18 to 20 hrs in presence of PMBN by broth microdilution assay; assay type: functional; settings: time 18-20 hrs
How it was run: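 Cation-supplemented Mueller-Hinton broth II; final inoculum 5 × 10^5 CFU/mL. Incubated at 37 °C for 18–20 h. MIC read visually as the lowest concentration without growth; at least three independent experiments.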

[2] = test system: Escherichia coli; assay: Antibacterial activity against Escherichia coli K-12 MG1655 assessed as growth inhibition after 18 to 20 hrs by broth microdilution assay; assay type: functional; settings: time 18-20 hrs
How it was run: (§1)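 Overnight LB-agar colonies suspended to OD600 0.08–0.13, diluted 1:100; final inoculum 5 × 10^5 CFU/mL. 37 °C, 18–20 h, humid. MIC = lowest concentration without visible growth; range from at least three independent experiments.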

[3] = Inhibition of Pseudomonas aeruginosa ATCC 33347 LecA expressed in Escherichia coli BL21(DE3) cells incubated for 30 to 60 mins by (N-(fluorescein-5-yl)-N'-(beta-D-(m-aminophenyl)-galactopyranosyl)thiocarbamide) reporter based fluorescence polarization assay
How it was run: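 LecA at 40 μM with 20 nM fluorescein-galactoside reporter in TBS/Ca. Test compound serial dilutions in 30% DMSO co-solvent, triplicate. Incubation 30–60 min at room temperature, then fluorescence polarization read (ex 485, em 535 nm), blank-corrected for LecA alone. Four-parameter fit with plateaus fixed by the p-nitrophenyl β-D-galactoside control. At least three independent plates.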

[4] = test system: Pseudomonas aeruginosa; assay: Antibacterial activity against Pseudomonas aeruginosa PA14 harboring LecB deletion mutant assessed as growth inhibition after 18 to 20 hrs by broth microdilution assay; assay type: functional; settings: time 18-20 hrs; how it was run: as §1
[5] = test system: Pseudomonas aeruginosa; assay: Antibacterial activity against Pseudomonas aeruginosa PA14 harboring LecA deletion mutant assessed as growth inhibition after 18 to 20 hrs by broth microdilution assay; assay type: functional; settings: time 18-20 hrs; how it was run: as §1
[6] = test system: Pseudomonas aeruginosa; assay: Antibacterial activity against Pseudomonas aeruginosa PAO1 assessed as growth inhibition after 18 to 20 hrs in presence of PMBN by broth microdilution assay; assay type: functional; settings: time 18-20 hrs
How it was run: (§2)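 Broth microdilution per EUCAST guidelines in Müller-Hinton broth II (Ca2+/Mg2+ supplemented, pH 7.3). Colonies from overnight LB-agar plates were suspended to OD600 0.08–0.13, diluted 1:100, final inoculum 5 × 10^5 CFU/mL. PMBN at 2 μg/mL was added to the inoculum where indicated. Incubation 37 °C, 18–20 h. MIC was the lowest concentration with no visible growth. At least three independent experiments.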

[7] = test system: Pseudomonas aeruginosa; assay: Antibacterial activity against Pseudomonas aeruginosa PA14 assessed as growth inhibition after 18 to 20 hrs by broth microdilution assay; assay type: functional; settings: time 18-20 hrs; how it was run: as §1
[8] = test system: Staphylococcus carnosus; assay: Antibacterial activity against Staphylococcus carnosus DSM 20501 assessed as growth inhibition after 18 to 20 hrs by broth microdilution assay; assay type: functional; settings: time 18-20 hrs; how it was run: as §1
[9] = test system: Pseudomonas aeruginosa; assay: Antibacterial activity against Pseudomonas aeruginosa PAO1 assessed as growth inhibition after 18 to 20 hrs by broth microdilution assay; assay type: functional; settings: time 18-20 hrs; how it was run: as §1
[10] = test system: Escherichia coli; assay: Antibacterial activity against Escherichia coli DSM 1116 assessed as growth inhibition after 18 to 20 hrs by broth microdilution assay; assay type: functional; settings: time 18-20 hrs
How it was run: as §2, with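 “7.3). Test range 128 to 0.125 μg/mL, from DMSO stocks.” for “7.3).”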

[11] = test system: Pseudomonas aeruginosa; assay: Potency index ratio of pNP-beta-D-Gal IC50 to test compound IC50 for Inhibition of Pseudomonas aeruginosa ATCC 33347 LecA expressed in Escherichia coli BL21(DE3) cells
[12] = test system: Pseudomonas aeruginosa; assay: Potency index ratio of Me-alpha-D-Gal IC50 to test compound IC50 for Inhibition of Pseudomonas aeruginosa ATCC 33347 LecA expressed in Escherichia coli BL21(DE3) cells
[13] = Inhibition of Pseudomonas aeruginosa PAO1 LecB expressed in Escherichia coli BL21(DE3) cells incubated for 4 to 8 hrs by (N-(fluorescein-5-yl)-N'-(alpha-L-fucopyranosyl ethylene)thiocarbamide) reporter based fluorescence polarization assay
[14] = Inhibition of Pseudomonas aeruginosa PA14 LecB expressed in Escherichia coli BL21(DE3) cells incubated for 4 to 8 hrs by (N-(fluorescein-5-yl)-N'-(alpha-L-fucopyranosyl ethylene)thiocarbamide) reporter based fluorescence polarization assay
[15] = Cytotoxicity against human A549 cells assessed as growth inhibition at 100 uM after 48 hrs by MTT assay relative to control; assay type: cell-based; settings: read-out: GI
How it was run: (§3)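 MTT assay: HEK293 or A549 cells seeded at 2 × 10^5 per well. Compounds (final DMSO 1%) were added 24 h after seeding. Living cell mass was read after 48 h.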

[16] = Cytotoxicity against HEK293 cells assessed as growth inhibition at 100 uM after 48 hrs by MTT assay relative to control; assay type: cell-based; settings: human, read-out: GI; how it was run: as §3
[17] = Half life in human plasma at 40 uM measured up to 150 mins by LC-MS/MS analysis; assay type: ADME, cell-free
[18] = Clearance in mouse liver microsomes; assay type: ADME, Microsome
[19] = Protein binding in human plasma at 1 uM measured up to 6 hrs by LC-MS/MS analysis; assay type: ADME, cell-free
How it was run: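 Rapid equilibrium dialysis: human plasma diluted with PBS pH 7.4 on one side, PBS on the other, compound at 1 μM final. Shaken at 37 °C for 6 h. Sampled at 0, 5 and 6 h and quantified by LC-MS/MS. Binding calculated from the concentration difference between chambers. Warfarin as control.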

[20] = Clearance in human liver microsomes; assay type: ADME, Microsome
[21] = molecular target: DNA gyrase (Escherichia coli, UniProt P0AES4+P0AES6); assay: Inhibition of Escherichia coli DNA gyrase using relaxed PBR322 plasmid DNA as substrate incubated for 30 mins by ethidium bromide staining based agarose gel electrophoresis method; assay type: protein-complex assay
How it was run: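 E. coli gyrase supercoiling kit. Relaxed pBR322 plus 1 U gyrase per reaction, compound serially diluted in 5% DMSO; 30 min at 37 °C. Stopped with STE buffer and CHCl3/isoamyl alcohol; 1% agarose gel, ethidium bromide stain. Supercoiled band intensity fitted with a four-parameter model, bottom fixed at 0, for IC50; at least three experiments.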

Structure (SMILES) | MIC [1] [µg/mL] | MIC [2] [µg/mL] | pIC50 [3] | MIC [4] [µg/mL] | MIC [5] [µg/mL] | MIC [6] [µg/mL] | MIC [7] [µg/mL] | MIC [8] [µg/mL] | MIC [9] [µg/mL] | MIC [10] [µg/mL] | other results
O=C(CCCn1cc(CCN2CCN(c3cc4c(cc3F)c(=O)c(C(=O)O)cn4C3CC3)CC2)nn1)Nc1ccc(S[C@@H]2O[C@H](CO)[C@H](O)[C@H](O)[C@H]2O)cc1 | 32 | 16 (≈ 20.5 µM) | 4.53 | > 64 | > 64 | 32 | > 64 | 64 (≈ 81.9 µM) | > 64 | 4 (≈ 5.12 µM) | –
O=C(Cn1cc(CCN2CCN(c3cc4c(cc3F)c(=O)c(C(=O)O)cn4C3CC3)CC2)nn1)Nc1ccc(S[C@@H]2O[C@H](CO)[C@H](O)[C@H](O)[C@H]2O)cc1 | 16 | 8 (≈ 10.6 µM) | 4.67 | ≥ 64 | ≥ 64 | 32 | ≥ 64 | 64 (≈ 84.9 µM) | > 64 | – | –
[N-]=[N+]=NCCCC(=O)Nc1ccc(S[C@@H]2O[C@H](CO)[C@H](O)[C@H](O)[C@H]2O)cc1 | – | – | 4.51 | – | – | – | – | – | – | – | Ratio IC50 [11]: < 2; Ratio IC50 [12]: < 3
[N-]=[N+]=NCC(=O)Nc1ccc(S[C@@H]2O[C@H](CO)[C@H](O)[C@H](O)[C@H]2O)cc1 | – | – | 4.50 | – | – | – | – | – | – | – | Ratio IC50 [11]: < 2; Ratio IC50 [12]: < 3
[N-]=[N+]=NCCC(=O)Nc1ccc(S[C@@H]2O[C@H](CO)[C@H](O)[C@H](O)[C@H]2O)cc1 | – | – | 4.51 | – | – | – | – | – | – | – | Ratio IC50 [11]: < 2; Ratio IC50 [12]: < 3
C[C@@H]1O[C@H](CNS(=O)(=O)c2ccc(CCn3cc(CCN4CCN(c5cc6c(cc5F)c(=O)c(C(=O)O)cn6C5CC5)CC4)nn3)s2)[C@@H](O)[C@H](O)[C@@H]1O | 64 | 16 (≈ 20.6 µM) | – | – | – | ≥ 64 | – | ≥ 64 | – | 32 (≈ 41.2 µM) | pIC50 [13]: 5.60; pIC50 [14]: 6.00
O=C(O)c1cn(C2CC2)c2cc(N3CCNCC3)c(F)cc2c1=O [CIPROFLOXACIN] | – | < 0.125 | – | 0.05 (≈ 0.151 µM) | 0.05 (≈ 0.151 µM) | – | – | < 0.125 | – | < 0.125 | inhibition at 48 h, 100 µM [15]: 18%; inhibition at 48 h, 100 µM [16]: 48%
O=C(CCCn1cc(CN2CCN(c3cc4c(cc3F)c(=O)c(C(=O)O)cn4C3CC3)CC2)nn1)Nc1ccc(S[C@@H]2O[C@H](CO)[C@H](O)[C@H](O)[C@H]2O)cc1 | 4 | 1 (≈ 1.3 µM) | 4.56 | 8 (≈ 10.4 µM) | 8 (≈ 10.4 µM) | 4 | 8 (≈ 10.4 µM) | – | 16 (≈ 20.8 µM) | 2 (≈ 2.6 µM) | –
O=C(CCCCn1cc(CCN2CCN(c3cc4c(cc3F)c(=O)c(C(=O)O)cn4C3CC3)CC2)nn1)Nc1ccc(S[C@@H]2O[C@H](CO)[C@H](O)[C@H](O)[C@H]2O)cc1 | 32 | 16 (≈ 20.1 µM) | 4.58 | > 64 | > 64 | 32 | > 64 | ≥ 64 | > 64 | 4 (≈ 5.03 µM) | –
[N-]=[N+]=NCCCCC(=O)Nc1ccc(S[C@@H]2O[C@H](CO)[C@H](O)[C@H](O)[C@H]2O)cc1 | – | – | 4.52 | – | – | – | – | – | – | – | Ratio IC50 [11]: < 2; Ratio IC50 [12]: < 3
O=C(CCn1cc(CCN2CCN(c3cc4c(cc3F)c(=O)c(C(=O)O)cn4C3CC3)CC2)nn1)Nc1ccc(S[C@@H]2O[C@H](CO)[C@H](O)[C@H](O)[C@H]2O)cc1 | 32 | 16 (≈ 20.8 µM) | 4.55 | > 64 | > 64 | 32 | > 64 | > 64 | > 64 | – | –
O=C(Cn1cc(CN2CCN(c3cc4c(cc3F)c(=O)c(C(=O)O)cn4C3CC3)CC2)nn1)Nc1ccc(S[C@@H]2O[C@H](CO)[C@H](O)[C@H](O)[C@H]2O)cc1 | 4 | 2 (≈ 2.7 µM) | 4.52 | – | – | 4 | – | 32 (≈ 43.3 µM) | 16 (≈ 21.6 µM) | – | inhibition at 48 h, 100 µM [15]: 5%; half-life at […], 40 µM [17]: > 2.5 h; microsomal CLint [18]: 10 µL/min/mg; PPB [19]: 69%; inhibition at 48 h, 100 µM [16]: 8%; microsomal CLint [20]: 10 µL/min/mg
C[C@@H]1O[C@H](CNS(=O)(=O)c2ccc(CCn3cc(CN4CCN(c5cc6c(cc5F)c(=O)c(C(=O)O)cn6C5CC5)CC4)nn3)s2)[C@@H](O)[C@H](O)[C@@H]1O | 64 | 8 (≈ 10.5 µM) | – | 64 (≈ 84 µM) | ≥ 64 | 32 | 64 (≈ 84 µM) | ≥ 64 | ≥ 64 | 16 (≈ 21 µM) | inhibition at 48 h, 100 µM [15]: -9%; pIC50 [13]: 5.63; half-life at […], 40 µM [17]: > 2.5 h; pIC50 [14]: 5.65; microsomal CLint [18]: 10 µL/min/mg; PPB [19]: 75%; inhibition at 48 h, 100 µM [16]: 11%; microsomal CLint [20]: 15 µL/min/mg
O=C(CCCCn1cc(CN2CCN(c3cc4c(cc3F)c(=O)c(C(=O)O)cn4C3CC3)CC2)nn1)Nc1ccc(S[C@@H]2O[C@H](CO)[C@H](O)[C@H](O)[C@H]2O)cc1 | 2 | 2 (≈ 2.56 µM) | 4.55 | – | – | 8 | – | – | 32 (≈ 40.9 µM) | 4 (≈ 5.12 µM) | –
CO[C@H]1O[C@H](CO)[C@H](O)[C@H](O)[C@H]1O | – | – | 4.14 | – | – | – | – | – | – | – | –
O=C(CCn1cc(CN2CCN(c3cc4c(cc3F)c(=O)c(C(=O)O)cn4C3CC3)CC2)nn1)Nc1ccc(S[C@@H]2O[C@H](CO)[C@H](O)[C@H](O)[C@H]2O)cc1 | 8 | 2 (≈ 2.65 µM) | 4.49 | 8 (≈ 10.6 µM) | 8 (≈ 10.6 µM) | 4 | 8 (≈ 10.6 µM) | 32 (≈ 42.5 µM) | 16 (≈ 21.2 µM) | – | –
C#CCN1CCN(c2cc3c(cc2F)c(=O)c(C(=O)O)cn3C2CC2)CC1 | 0.025 | – | – | – | – | 1 | 2 (≈ 5.41 µM) | – | 4 (≈ 10.8 µM) | – | pIC50 [21]: 6.15
C[C@@H]1O[C@H](CNS(=O)(=O)c2ccc(CCN=[N+]=[N-])s2)[C@@H](O)[C@H](O)[C@@H]1O | – | – | – | – | – | – | – | – | – | – | pIC50 [13]: 5.41; pIC50 [14]: 5.73
O=[N+]([O-])c1ccc(O[C@@H]2O[C@H](CO)[C@H](O)[C@H](O)[C@H]2O)cc1 | – | – | 4.28 | – | – | – | – | – | – | – | –
